Results as given in ChEMBL document CHEMBL1155073, “Molecular recognition of a DNA:RNA hybrid: sub-nanomolar binding by a neomycin-methidium conjugate” (Bioorg Med Chem Lett, 2008).

Columns and labels:
[1] = Binding affinity to synthetic poly(dA-dT):poly(dA-dT) DNA: DNA duplex assessed as melting temperature at 2.2 uM
How it was run: (§1)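 Thermal denaturation of each nucleic acid (20 µM/bp) with ligand at 2.2 µM, with melting temperatures read from UV and CD melting profiles. ΔTm is taken against the ligand-free Tm0.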

[2] = Binding affinity to synthetic poly(rA):poly(rU) RNA:RNA duplex assessed as melting temperature at 2.2 uM; how it was run: as §1
[3] = Binding affinity to synthetic poly(dA):poly(rU) DNA:RNA hybrid assessed as melting temperature at 2.2 uM; how it was run: as §1
[4] = Binding affinity to synthetic poly(dA):poly(rU) DNA:RNA hybrid assessed as association constant at 20 degC
How it was run: (§2)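 Apparent association constant is estimated from the UV/CD melting-temperature shift (Eq. 1). Binding stoichiometry n comes from fluorescence titrations, duplex melting enthalpy from DSC, and free ligand is taken as half the total. The value is extrapolated to 20 °C by integrated van't Hoff using dilution-corrected excess-site ITC enthalpies (15, 20, 25 °C) and derived ΔCp. Buffer: 10 mM sodium cacodylate, 0.5 mM EDTA, 100 mM NaCl, pH 5.5.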

[5] = Binding affinity to synthetic poly(dA-dT):poly(dA-dT) DNA:DNA duplex assessed as association constant at 20 degC; how it was run: as §2
[6] = Binding affinity to synthetic poly(rA):poly(rU) RNA duplex assessed as association constant at 20 degC
[7] = Binding affinity to synthetic poly(dG):poly(dC) DNA:DNA duplex assessed as melting temperature at 2.2 uM; how it was run: as §1
[8] = Binding affinity to synthetic A-site RNA assessed as melting temperature at 2.2 uM; how it was run: as §1
[9] = test system: DNA; assay: Binding affinity to calf thymus DNA assessed as melting temperature at 2.2 uM; assay type: nucleic-acid assay; settings: Bos taurus; how it was run: as §1
[10] = Binding affinity to synthetic poly(dA):2poly(dT) DNA:DNA duplex assessed as melting temperature at 2.2 uM; how it was run: as §1
[11] = Binding affinity to synthetic poly(dA):poly(dT) DNA:DNA duplex assessed as melting temperature at 2.2 uM; how it was run: as §1
[12] = Binding affinity to synthetic poly(rA):poly(dT) DNA:RNA hybrid assessed as melting temperature at 2.2 uM; how it was run: as §1
[13] = Binding affinity to synthetic A-site RNA assessed as change in melting temperature at 2.2 uM; how it was run: as §1
[14] = test system: DNA; assay: Binding affinity to calf thymus DNA assessed as change in melting temperature at 2.2 uM; assay type: nucleic-acid assay; settings: Bos taurus; how it was run: as §1
[15] = Binding affinity to synthetic poly(dA): 2poly(dT) DNA:DNA duplex assessed as change in melting temperature at 2.2 uM; how it was run: as §1
[16] = Binding affinity to synthetic poly(dA):poly(dT) DNA:DNA duplex assessed as change in melting temperature at 2.2 uM; how it was run: as §1
[17] = Binding affinity to synthetic poly(dA-dT):poly(dA-dT) DNA:DNA duplex assessed as change in melting temperature at 2.2 uM; how it was run: as §1
[18] = Binding affinity to synthetic poly(rA):poly(rU) RNA:RNA duplex assessed as change in melting temperature at 2.2 uM; how it was run: as §1
[19] = Binding affinity to synthetic poly(dA):poly(rU) DNA:RNA hybrid assessed as change in melting temperature at 2.2 uM; how it was run: as §1
[20] = Binding affinity to synthetic poly(rA):poly(dT) DNA:RNA hybrid assessed as change in melting temperature at 2.2 uM; how it was run: as §1
[21] = Binding affinity to synthetic poly(rA):poly(rU) DNA:RNA hybrid assessed as association constant at 20 degC; how it was run: as §2

SMILES | Tm [1] [°C] | Tm [2] [°C] | Tm [3] [°C] | Ka [4] | Ka [5] | Ka [6] | further results
NC[C@@H]1O[C@H](O[C@H]2[C@@H](O)[C@H](O[C@@H]3[C@@H](O)[C@H](N)C[C@H](N)[C@H]3O[C@H]3O[C@H](CN)[C@@H](O)[C@H](O)[C@H]3N)O[C@@H]2CO)[C@H](N)[C@@H](O)[C@@H]1O | 62.9 | 64.7 | 65.8 | 9.9 ×10⁶ /M | 7 ×10⁴ /M | 2.6 ×10⁷ /M | 
C[n+]1c(-c2ccc(C(=O)NCCSC[C@H]3O[C@@H](O[C@@H]4[C@@H](O)[C@H](N)C[C@H](N)[C@H]4O[C@H]4O[C@H](CN)[C@@H](O)[C@H](O)[C@H]4N)[C@H](O)[C@@H]3O[C@H]3O[C@@H](CN)[C@@H](O)[C@H](O)[C@H]3N)cc2)c2cc(N)ccc2c2ccc(N)cc21 | 66.2 | 77 | 90.5 | 4.8 ×10¹⁰ /M | 1 ×10⁶ /M | 2.1 ×10⁹ /M | Tm [7]: > 95 °C; Tm [8]: 79.8 °C; Tm [9]: > 95 °C; Tm [10]: 75.9 °C; Tm [11]: 76.1 °C; Tm [12]: 82.4 °C; ΔTm [13]: 8.1 °C; ΔTm [14]: > 8.1 °C; ΔTm [15]: 7.7 °C; ΔTm [16]: 7.7 °C; ΔTm [17]: 7.4 °C; ΔTm [18]: 34.3 °C; ΔTm [19]: 46.9 °C; ΔTm [20]: 20.1 °C
CC[n+]1c(-c2ccccc2)c2cc(N)ccc2c2ccc(N)cc21 | 63.2 | 64.2 | 61.8 | 9.3 ×10⁶ /M | 2 ×10⁵ /M |  | Ka [21]: 1.8 ×10⁶ /M
